Measurements taken from ChEMBL document CHEMBL1275586, “Phenotypic susceptibility to bevirimat in isolates from HIV-1-infected patients without prior exposure to bevirimat” (Antimicrob Agents Chemother, 2010).

Tests used:
Assay type in all cases: functional, MT2
[1] = system: Human immunodeficiency virus 1; test: Antiviral activity against Human immunodeficiency virus 1 isolate 3 harboring Gag-capsid I138L, A146P, I147L, V159I, S176A, V215L, H219Q/H, T242N, G248A, T280V, A340G and G357S mutant gene and protease L10I, T31S/T, V32I, M36I/M, S37C, R41K, M46I, F53L, I54V, R57K, L63P, I64V, A71V, V82A and L90M mutant gene infected in human MT-2 cells by XTT-assay relative to wild-type
How it was run: (§1)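 Patient Gag-protease (SfoI-XmaI) fragments were ligated into the pXXLAI backbone, with colonies pooled to keep quasispecies. Virus came from 293T transfection, harvested at 2 days. MT-2 infection at 37°C used an input giving XTT signal-to-noise of 2.5–4.0 (≈MOI 0.001). Cells at ≈17,000/well with drug dilutions, 5 days, 37°C; XTT 1 h, A450–650. EC50 from % cell death; fold change vs wild-type LAI.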

[2] = system: Human immunodeficiency virus 1; test: Antiviral activity against Human immunodeficiency virus 1 isolate 5 harboring Gag-capsid I138M, V159I, T280V and S310T mutant gene and protease I13V, D30N, L33I, E35D, M36I, S37N, M46I/L, I54V, I62V, L63P, I66M/I, A71N/T, I72T/I, V82L/V, N88D, L90M and I93L/I mutant gene infected in human MT-2 cells by XTT-assay relative to wild-type; how it was run: as §1
[3] = system: Human immunodeficiency virus 1; test: Antiviral activity against Human immunodeficiency virus 1 isolate 24 harboring Gag-capsid I138L, V159I, V215L, I223A, T239S, N252S, T280V, R286K, S310T and V362I mutant gene and protease L10V, I13V, I15V, K20R, D30N, V32I, L33F, E35D, M36I, S37N, K43T, M46I, I47V, F53L, I54L, I62V, L63P, I66F, A71V, T74S, V82A, N88D, L89V, L90M and I93V mutant gene infected in human MT-2 cells by XTT-assay …
[4] = system: Human immunodeficiency virus 1; test: Antiviral activity against Human immunodeficiency virus 1 isolate 36 harboring Gag-capsid I138L, A146P, S165N/S, E207D, V215L and E312D mutant gene and protease K14R/K, I15V, E35D, S37D, R57K/R and L63P mutant gene infected in human MT-2 cells by XTT-assay relative to wild-type; how it was run: as §1
[5] = system: Human immunodeficiency virus 1; test: Antiviral activity against Human immunodeficiency virus 1 isolate 38 harboring Gag-capsid I138L, I147L, V215L, H219Q/H, I223V, N252H, P292S, A336S/A and A340G mutant gene and protease E35D, S37A and L63P mutant gene infected in human MT-2 cells by XTT-assay relative to wild-type; how it was run: as §1
[6] = system: Human immunodeficiency virus 1; test: Antiviral activity against Human immunodeficiency virus 1 isolate 27 harboring Gag-capsid I138L, S173T/S, V215L, L268M, R275K/R, T280V, S310T, E319D and G357S and protease L10I, I15V, L19V, V32I, L33F, M46I, I54V, K55R, R57K, L63P, C67F, H69Q, A71V, G73C/G, V82A, L90M and Q92K mutant gene and deletion at A341 in Gag- capsid infected in human MT-2 cells by XTT-assay relative to wild-type; how it was run: as §1
[7] = system: Human immunodeficiency virus 1; test: Antiviral activity against Human immunodeficiency virus 1 isolate 25 harboring Gag-capsid I138M, S173A, V215L, N252S, I256T, S310T/S, A340G and E345D mutant gene and protease L10F, V11I, I13V, K20I, V32I, L33F, E34Q, E35D, M36I, S37N, K43T, M46I, F53Y, I54L, Q61N, I62V, L63T, I64V, A71L, T74S, L76V, I84V, L90M and I93L mutant gene infected in human MT-2 cells by XTT-assay relative to wild-type; how it was run: as §1
[8] = system: Human immunodeficiency virus 1; test: Antiviral activity against Human immunodeficiency virus 1 isolate 7 harboring Gag-capsid I138L, I147L, S173A, V215L, I223V, T242N, G248A, N252A, I126T, T280V and E312D mutant gene and protease K20R, M36I, R41K, M46I, L63Q, I64V, P79S, V82F and L90M mutant gene infected in human MT-2 cells by XTT-assay relative to wild-type; how it was run: as §1
[9] = system: Human immunodeficiency virus 1; test: Antiviral activity against Human immunodeficiency virus 1 isolate 31 harboring Gag-capsid I138L, S173T, V215L, I223N, M228L, G248Q, N252H, T280V and E312D mutant gene and protease I13V, K14R/K, M36I, S37N, I64V, H69K and I72V mutant gene infected in human MT-2 cells by XTT-assay relative to wild-type; how it was run: as §1
[10] = system: Human immunodeficiency virus 1; test: Antiviral activity against Human immunodeficiency virus 1 isolate 29 harboring Gag-capsid I138M, A146P, R286K, T303V and A326S mutant gene and protease L10F, I13V, V32I, M36L, S37N, L38W, P39Q, M46I, I47V, I50V, I62V, L63P, A71I, I72V and V82A mutant gene infected in human MT-2 cells by XTT-assay relative to wild-type; how it was run: as §1
[11] = system: Human immunodeficiency virus 1; test: Antiviral activity against Human immunodeficiency virus 1 isolate 33 harboring Gag-capsid I138L, V215L, V218P, H219Q, I223V, M228I, G248T, N252S, N253T, I256M, E312D and A326S mutant gene and protease T12S/T, I13V/I, I15V, L19I, S37T, L63V/A/P/L and I72V/I mutant gene infected in human MT-2 cells by XTT-assay relative to wild-type; how it was run: as §1
[12] = system: Human immunodeficiency virus 1; test: Antiviral activity against Human immunodeficiency virus 1 isolate 26 harboring Gag-capsid I138L, A146S, I147L, E312D, A326S, L337M, and A340G mutant gene and protease T4S, L10F, V11L, I13V, I15V, K20A, V32I, L33F, M36I, S37D, K43T, M46I, I54L, I62V, L63P, A71I, I72K, G73T, I84V,I85V, L89V and L90M mutant gene infected in human MT-2 cells by XTT-assay relative to wild-type; how it was run: as §1
[13] = system: Human immunodeficiency virus 1; test: Antiviral activity against Human immunodeficiency virus 1 isolate 2 harboring Gag-capsid A146P, S173A, V215L, H219P, E230D, N252S, R264K, L268M and A340G mutant gene and protease L10I, I15V, K20R, M36I, S37N, M46I, L63P, T80A, V82A, N83H, I84V, I85T and L90M mutant gene infected in human MT-2 cells by XTT-assay relative to wild-type; how it was run: as §1
[14] = system: Human immunodeficiency virus 1; test: Antiviral activity against Human immunodeficiency virus 1 isolate 12 harboring Gag-capsid I138L E207D, V215L, V218P, H219Q, M228I, G248T, T280S, E312D, A340G, G357S and V362I mutant gene and protease S37N, I62V/I, L63P, I64L and V82I mutant gene infected in human MT-2 cells by XTT-assay relative to wild-type; how it was run: as §1
[15] = system: Human immunodeficiency virus 1; test: Antiviral activity against Human immunodeficiency virus 1 isolate 8 harboring Gag-capsid V215T mutant gene and protease L10I, L24I, L33F, S37N, R41K, I54V, D60E, I62V, L63P, A71V, V77I, V82A and I84V mutant gene infected in human MT-2 cells by XTT-assay relative to wild-type; how it was run: as §1
[16] = system: Human immunodeficiency virus 1; test: Antiviral activity against Human immunodeficiency virus 1 isolate 30 harboring Gag-capsid I138L, V215L, R286K and Q311A mutant gene and protease I13V, E35D, S37N and L63P mutant gene infected in human MT-2 cells by XTT-assay relative to wild-type; how it was run: as §1
[17] = system: Human immunodeficiency virus 1; test: Antiviral activity against Human immunodeficiency virus 1 isolate 35 harboring Gag-capsid V159I, I223T, N252S, A326S/A, A340G and G357S mutant gene and protease I15V, G16E, E35D, S37N, L63H and I72V mutant gene infected in human MT-2 cells by XTT-assay relative to wild-type; how it was run: as §1
[18] = system: Human immunodeficiency virus 1; test: Antiviral activity against Human immunodeficiency virus 1 isolate 4 harboring Gag-capsid A146P, V159I, K162R, Q182S, T186I, V215L, I223G/V, N252G, P255A, E260D, E312D and G357S mutant gene and protease L10R, S37N, M46L, I62V, L63P, A71V, T74S, V82T, L90M and I93L mutant gene infected in human MT-2 cells by XTT-assay relative to wild-type; how it was run: as §1
[19] = system: Human immunodeficiency virus 1; test: Antiviral activity against Human immunodeficiency virus 1 isolate 21 harboring Gag-capsid I138L, A146P, I147L/I, V159I/V, E211D, V215L, N252H/N, R286K/R and K331R/K mutant gene and protease E35D, M36I, S37N, I62V and L63C mutant gene infected in human MT-2 cells by XTT-assay relative to wild-type; how it was run: as §1
[20] = system: Human immunodeficiency virus 1; test: Antiviral activity against Human immunodeficiency virus 1 isolate 1 harboring Gag-capsid I138L, V159I, E203D, V215L, I223V, T280V, E312D and V323I mutant gene and protease L10I, K20R, M36I, S37N, G48V, I54M, I62V, L63P, A71V, I72V, V82A, I84V, L90M and I93L/I mutant gene infected in human MT-2 cells by XTT-assay relative to wild-type; how it was run: as §1
[21] = system: Human immunodeficiency virus 1; test: Antiviral activity against Human immunodeficiency virus 1 isolate 34 harboring Gag-capsid I138L, I147L, V159I, V215L, T280V, A309C, S310T, E312D and G357S mutant gene and protease L10I, I13V, E35D, S37N, I62V, L63P and I64M mutant gene infected in human MT-2 cells by XTT-assay relative to wild-type; how it was run: as §1

| Compound | fold change (FC) [1] | fold change (FC) [2] | fold change (FC) [3] | fold change (FC) [4] | fold change (FC) [5] | fold change (FC) [6] | fold change (FC) [7] | fold change (FC) [8] | fold change (FC) [9] | fold change (FC) [10] | fold change (FC) [11] | fold change (FC) [12] | fold change (FC) [13] | fold change (FC) [14] | fold change (FC) [15] | fold change (FC) [16] | fold change (FC) [17] | fold change (FC) [18] | fold change (FC) [19] | fold change (FC) [20] | other results |
| --- | --- | --- | --- | --- | --- | --- | --- | --- | --- | --- | --- | --- | --- | --- | --- | --- | --- | --- | --- | --- | --- |
| COC(=O)N[C@H](C(=O)N[C@@H](Cc1ccccc1)[C@@H](O)CN(Cc1ccc(-c2ccccn2)cc1)NC(=O)[C@@H](NC(=O)OC)C(C)(C)C)C(C)(C)C [ATAZANAVIR] | 15.1 | 63.2 | 590 | 1.3 | 1.2 | 52.1 | 184 | 1 | 1.9 | 3.2 | 1.8 | 571 | 10.7 | 1.2 | 29 | 0.9 | 0.9 | 13.3 | 0.8 | 62.9 | fold change (FC) [21]: 1.6 |
| Cc1cccc(C)c1OCC(=O)N[C@@H](Cc1ccccc1)[C@@H](O)C[C@H](Cc1ccccc1)NC(=O)[C@H](C(C)C)N1CCCNC1=O [LOPINAVIR] | 13 | 12.1 | 69 | 1.1 | 0.9 | 29.2 | 58.9 | 4.1 | 1.1 | 89.3 | 1.6 | 46.5 | 15.5 | 1.1 | 28.7 | 0.7 | 1 | 15.2 | 0.6 | 22.1 | fold change (FC) [21]: 1.4 |
